Columns and labels:
[1] = test system: PBL; assay: Radioprotective activity in 2-Gy gamma irradiated human PBL assessed as incidence of micronuclei in binucleated cells at 3.1 uM treated for 2 to 19 hrs followed by compound washout measured after 72 hrs by cytochalasin-B-blocked micronucleus assay (reference value: 1.2 +/- 0.03); assay type: functional
In short: (§1)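 Venous blood from five healthy male volunteers was γ-irradiated at 2 Gy (0.45 Gy/min) at room temperature and cultured. Compounds (0.8−7.4 μM final) were added 2 to 19 h after irradiation, at 37 °C. Cultures were then rinsed and moved to fresh RPMI 1640 for 72 h. Cytokinesis-block micronucleus assay: ≥1000 binucleated cells scored per sample (Countryman–Heddle criteria). Controls were non-treated irradiated cultures; one-way ANOVA with Tukey test.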

[2] = test system: PBL; assay: Toxicity in 2-Gy gamma irradiated human PBL assessed as cytokinesis-block proliferation index at 0.8 uM treated for 2 to 19 hrs followed by compound washout measured after 72 hrs (reference value: 1.6 +/- 0.1); assay type: cell-based
[3] = test system: PBL; assay: Toxicity in 2-Gy gamma irradiated human PBL assessed as cytokinesis-block proliferation index at 1.5 uM treated for 2 to 19 hrs followed by compound washout measured after 72 hrs (reference value: 1.6 +/- 0.1); assay type: cell-based
[4] = test system: PBL; assay: Toxicity in 2-Gy gamma irradiated human PBL assessed as cytokinesis-block proliferation index at 3.1 uM treated for 2 to 19 hrs followed by compound washout measured after 72 hrs (reference value: 1.6 +/- 0.1); assay type: cell-based
[5] = test system: PBL; assay: Radioprotective activity in 2-Gy gamma irradiated human PBL assessed as binucleated cells with micronuclei at 0.8 uM treated for 2 to 19 hrs followed by compound washout measured after 72 hrs by cytochalasin-B-blocked micronucleus assay (reference value: 15.5 +/- 0.6%); assay type: functional; in short: as §1
[6] = test system: PBL; assay: Radioprotective activity in 2-Gy gamma irradiated human PBL assessed as binucleated cells with micronuclei at 1.5 uM treated for 2 to 19 hrs followed by compound washout measured after 72 hrs by cytochalasin-B-blocked micronucleus assay (reference value: 15.5 +/- 0.6%); assay type: functional; in short: as §1
[7] = test system: PBL; assay: Radioprotective activity in 2-Gy gamma irradiated human PBL assessed as binucleated cells with micronuclei at 3.1 uM treated for 2 to 19 hrs followed by compound washout measured after 72 hrs by cytochalasin-B-blocked micronucleus assay (reference value: 15.5 +/- 0.6%); assay type: functional; in short: as §1
[8] = test system: PBL; assay: Radioprotective activity in 2-Gy gamma irradiated human PBL assessed as incidence of micronuclei in 1000 binucleated cells at 0.8 uM treated for 2 to 19 hrs followed by compound washout measured after 72 hrs by cytochalasin-B-blocked micronucleus assay (reference value: 183 +/- 9.6); assay type: functional; in short: as §1
[9] = test system: PBL; assay: Radioprotective activity in 2-Gy gamma irradiated human PBL assessed as incidence of micronuclei in 1000 binucleated cells at 1.5 uM treated for 2 to 19 hrs followed by compound washout measured after 72 hrs by cytochalasin-B-blocked micronucleus assay (reference value: 183 +/- 9.6); assay type: functional; in short: as §1
[10] = test system: PBL; assay: Radioprotective activity in 2-Gy gamma irradiated human PBL assessed as incidence of micronuclei in 1000 binucleated cells at 3.1 uM treated for 2 to 19 hrs followed by compound washout measured after 72 hrs by cytochalasin-B-blocked micronucleus assay (reference value: 183 +/- 9.6); assay type: functional; in short: as §1
[11] = test system: PBL; assay: Radioprotective activity in 2-Gy gamma irradiated human PBL assessed as frequency of micronuclei at 1.5 uM treated for 2 to 19 hrs followed by compound washout measured after 72 hrs by cytochalasin-B-blocked micronucleus assay relative to control; assay type: functional; in short: as §1
[12] = test system: PBL; assay: Radioprotective activity in 2-Gy gamma irradiated human PBL assessed as frequency of micronuclei at 3.1 uM treated for 2 to 19 hrs followed by compound washout measured after 72 hrs by cytochalasin-B-blocked micronucleus assay relative to control; assay type: functional; in short: as §1
[13] = test system: PBL; assay: Radioprotective activity in 2-Gy gamma irradiated human PBL assessed as incidence of micronuclei in binucleated cells at 0.8 uM treated for 2 to 19 hrs followed by compound washout measured after 72 hrs by cytochalasin-B-blocked micronucleus assay (reference value: 1.2 +/- 0.03); assay type: functional; in short: as §1
[14] = test system: PBL; assay: Radioprotective activity in 2-Gy gamma irradiated human PBL assessed as incidence of micronuclei in binucleated cells at 1.5 uM treated for 2 to 19 hrs followed by compound washout measured after 72 hrs by cytochalasin-B-blocked micronucleus assay (reference value: 1.2 +/- 0.03); assay type: functional; in short: as §1
[15] = test system: PBL; assay: Radioprotective activity in 2-Gy gamma irradiated human PBL assessed as frequency of micronuclei at 0.8 uM treated for 2 to 19 hrs followed by compound washout measured after 72 hrs by cytochalasin-B-blocked micronucleus assay relative to control; assay type: functional; in short: as §1

| Compound | Activity [1] | Activity [2] | Activity [3] | Activity [4] | Activity [5] [%] | Activity [6] [%] | Activity [7] [%] | Activity [8] | Activity [9] | Activity [10] | Activity [11] [%] | Activity [12] [%] | Activity [13] | Activity [14] | Activity [15] [%] |
| --- | --- | --- | --- | --- | --- | --- | --- | --- | --- | --- | --- | --- | --- | --- | --- |
| C[C@@H]1O[C@@H](O[C@H]2[C@H](Oc3c(-c4ccc(O)c(O)c4)oc4cc5c(c(O)c4c3=O)OCO5)O[C@H](CO)[C@@H](O)[C@@H]2O)[C@H](O)[C@H](O)[C@H]1O | 1.2 | 1.7 | 1.7 | 1.7 | 15.1 | 14.1 | 15.3 | 181 | 178.8 | 187 | 97.7 | 102.2 | 1.2 | 1.3 | 98.9 |
| COc1cc(-c2oc3cc4c(c(O)c3c(=O)c2O[C@@H]2O[C@H](CO)[C@@H](O)[C@H](O)[C@H]2O[C@@H]2O[C@@H](C)[C@H](O)[C@@H](O)[C@H]2O)OCO4)ccc1O | 1.2 | 1.7 | 1.7 | 1.8 | 14.4 | 14.1 | 14.3 | 172 | 170.9 | 175.3 | 93.4 | 95.8 | 1.2 | 1.2 | 94 |
| COc1cc(-c2oc3cc4c(c(O)c3c(=O)c2O[C@@H]2O[C@H](CO[C@@H]3O[C@@H](C)[C@H](O)[C@@H](O)[C@H]3O)[C@@H](O)[C@H](O)[C@H]2O)OCO4)ccc1O | 1.2 | 1.6 | 1.6 | 1.6 | 11.2 | 10.8 | 11.7 | 126.6 | 131.3 | 141.4 | 71.7 | 77.3 | 1.2 | 1.2 | 69.2 |

From ChEMBL document CHEMBL3608301, “Phenolic Compounds from Atriplex littoralis and Their Radiation-Mitigating Activity” (J Nat Prod, 2015)
